Results: ChEMBL document CHEMBL1123924, “Structure-activity studies of antagonists of luteinizing hormone-releasing hormone with emphasis on the amino-terminal region” (1987)
Residues, ends and D or L forms follow the SMILES beside them.

Key:
Format in all cases: functional
[1] = species: Rattus norvegicus; test: Antiovulatory activity was expressed as the percentage of 12 rats blocked at a dose 0.5 ug.; settings: in the assay text read “14 rats” for “12 rats”
Method in brief: (§1)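 Sprague-Dawley rats given peptide by subcutaneous injection at noon on the day of proestrus, in 40% propane-1,2-diol–0.9% saline vehicle. Oviducts examined for ova the following day.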

[2] = species: Rattus norvegicus; test: Antiovulatory activity was expressed as the percentage of 13 rats blocked at a dose 1 ug.; method in brief: as §1
[3] = species: Rattus norvegicus; test: Antiovulatory activity was expressed as the percentage of 9 rats blocked at a dose 0.5 ug.; method in brief: as §1
[4] = species: Rattus norvegicus; test: Antiovulatory activity was expressed as the percentage of 9 rats blocked at a dose 1 ug.; method in brief: as §1
[5] = species: Rattus norvegicus; test: Antiovulatory activity was expressed as the percentage of 10 rats blocked at a dose 1.5 ug.; method in brief: as §1
[6] = species: Rattus norvegicus; test: Antiovulatory activity was expressed as the percentage of 9 rats blocked at a dose 3 ug.; method in brief: as §1
[7] = species: Rattus norvegicus; test: Antiovulatory activity was expressed as the percentage of 11 rats blocked at a dose 1 ug.; method in brief: as §1
[8] = species: Rattus norvegicus; test: Antiovulatory activity was expressed as the percentage of 8 rats blocked at a dose 3 ug.; method in brief: as §1
[9] = species: Rattus norvegicus; test: Antiovulatory activity was expressed as the percentage of 9 rats blocked at a dose 7.5 ug.; method in brief: as §1
[10] = species: Rattus norvegicus; test: Antiovulatory activity was expressed as the percentage of 11 rats blocked at a dose 0.5 ug.; method in brief: as §1

## CC(=O)N[C@H](Cc1ccc2ccccc2c1)C(=O)N[C@H](Cc1ccc(Cl)cc1)C(=O)N[C@H](Cc1ccc(O)cc1)C(=O)N[C@@H](CO)C(=O)N[C@@H](Cc1ccc(O)cc1)C(=O)N[C@H](CCCN=C(N)N)C(=O)N[C@@H](Cc1ccccc1)C(=O)N[C@@H](CCCN=C(N)N)C(=O)N1CCC[C@H]1C(=O)N[C@H](C)C(N)=O
[1]
  Antiovulatory activity: 86%

## CC(=O)N[C@H](Cc1ccc2ccccc2c1)C(=O)N[C@H](Cc1ccc(Cl)cc1)C(=O)N[C@H](Cc1c[nH]c2ccccc12)C(=O)N[C@@H](CO)C(=O)N[C@@H](Cc1ccc(O)cc1)C(=O)N[C@H](CCCN=C(N)N)C(=O)N[C@@H](CC(C)C)C(=O)N[C@@H](CCCN=C(N)N)C(=O)N1CCC[C@H]1C(=O)N[C@H](C)C(N)=O (HELM PEPTIDE1{[ac].[O=C([C@@H](Cc1ccc2ccccc2c1)N[*:1])[*:2]].[O=C([C@@H](Cc1ccc(Cl)cc1)N[*:1])[*:2]].[dW].S.Y.[dR].L.R.P.[dA].[am]}$$$$V2.0)
[2]
  Antiovulatory activity: 77%

## CC(=O)N[C@H](Cc1ccc2ccccc2c1)C(=O)N[C@H](Cc1ccccc1)C(=O)N[C@H](Cc1ccccc1)C(=O)N[C@@H](CO)C(=O)N[C@@H](Cc1ccc(O)cc1)C(=O)N[C@H](CCCN=C(N)N)C(=O)N[C@@H](Cc1ccccc1)C(=O)N[C@@H](CCCN=C(N)N)C(=O)N1CCC[C@H]1C(=O)N[C@H](C)C(N)=O (HELM PEPTIDE1{[ac].[O=C([C@@H](Cc1ccc2ccccc2c1)N[*:1])[*:2]].[dF].[dF].S.Y.[dR].F.R.P.[dA].[am]}$$$$V2.0)
[3]
  Antiovulatory activity: 56%
[4]
  Antiovulatory activity: 100%

## CC(=O)N[C@H](Cc1ccc(Cl)cc1)C(=O)N[C@H](Cc1ccc(Cl)cc1)C(=O)N[C@H](Cc1c[nH]c2ccccc12)C(=O)N[C@@H](CO)C(=O)N[C@@H](Cc1ccc(O)cc1)C(=O)N[C@H](CCCN=C(N)N)C(=O)N[C@@H](CC(C)C)C(=O)N[C@@H](CCCN=C(N)N)C(=O)N1CCC[C@H]1C(=O)N[C@H](C)C(N)=O (HELM PEPTIDE1{[ac].[O=C([C@@H](Cc1ccc(Cl)cc1)N[*:1])[*:2]].[O=C([C@@H](Cc1ccc(Cl)cc1)N[*:1])[*:2]].[dW].S.Y.[dR].L.R.P.[dA].[am]}$$$$V2.0)
[5]
  Antiovulatory activity: 10%
[6]
  Antiovulatory activity: 67%

## CC(=O)N[C@H](Cc1ccc2ccccc2c1)C(=O)N[C@H](Cc1ccc2ccccc2c1)C(=O)N[C@H](Cc1ccc(O)cc1)C(=O)N[C@@H](CO)C(=O)N[C@@H](Cc1ccc(O)cc1)C(=O)N[C@H](CCCN=C(N)N)C(=O)N[C@@H](Cc1ccccc1)C(=O)N[C@@H](CCCN=C(N)N)C(=O)N1CCC[C@H]1C(=O)N[C@H](C)C(N)=O
[7]
  Antiovulatory activity: 9%
[8]
  Antiovulatory activity: 38%
[9]
  Antiovulatory activity: 100%

## CC(=O)N[C@H](Cc1ccc2ccccc2c1)C(=O)N[C@H](Cc1ccc(Cl)cc1)C(=O)N[C@H](Cc1c[nH]c2ccccc12)C(=O)N[C@@H](CO)C(=O)N[C@@H](Cc1ccc(O)cc1)C(=O)N[C@H](CCCN=C(N)N)C(=O)N[C@@H](Cc1ccccc1)C(=O)N[C@@H](CCCN=C(N)N)C(=O)N1CCC[C@H]1C(=O)N[C@H](C)C(N)=O (HELM PEPTIDE1{[ac].[O=C([C@@H](Cc1ccc2ccccc2c1)N[*:1])[*:2]].[O=C([C@@H](Cc1ccc(Cl)cc1)N[*:1])[*:2]].[dW].S.Y.[dR].F.R.P.[dA].[am]}$$$$V2.0)
[10]
  Antiovulatory activity: 64%
